Source: ChEMBL document CHEMBL1123719, “Leukotriene receptor antagonists. 1. Synthesis and structure-activity relationships of alkoxyacetophenone derivatives” (J Med Chem, 1987)

Organism: Cavia porcellus
Assay: Negative logarithm of compound concentration that reduced an LTD4-induced contraction of guinea pig ileum by 50%
Assay type: functional
Summary of the method: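 Ileum from male Hartley guinea pigs (200-400 g), with isometric tension recorded. Two, three or four antagonist concentrations were tested on a single ileum against a submaximal LTD4 contraction. The concentration giving 50% inhibition was extrapolated by linear regression and expressed as -log IC50.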

Row | Structure (SMILES) | IC50 [µM]
1 | CCCc1c(OCCCCCCN(C)C)ccc(C(C)=O)c1O | 6.31
2 | CCCc1c(OCCCCCCN2CCOCC2)ccc(C(C)=O)c1O | 3.16
3 | CCCc1c(OCCCCCCO)ccc(C(C)=O)c1O | 3.98
4 | CCCc1c(OCCCCCCCCCC(=O)O)ccc(C(C)=O)c1O | 0.794
5 | CCCc1c(OCCCCCCN2CCN(C)CC2)ccc(C(C)=O)c1O | 5.01
6 | CCCc1c(OCCCCCCCCc2nn[nH]n2)ccc(C(C)=O)c1O | 0.316
7 | CCCc1c(OCCCCCCCCCCc2nn[nH]n2)ccc(C(C)=O)c1O | 3.16
8 | CCCc1c(OCCCCCCCC(=O)O)ccc(C(C)=O)c1O | 0.794
9 | CCCc1c(OCCCCCCCCCc2nn[nH]n2)ccc(C(C)=O)c1O | 0.251

System: Cavia porcellus
Assay: Bronchospastic activity to prevent increase in total pulmonary impedance (TPI) in guinea pig when administered intravenously
Assay type: functional
Summary of the method: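 Anesthetized male Hartley guinea pigs (200-400 g), body temperature kept normal on an isothermal pad. Total pulmonary impedance was recorded with pressure transducers. LTD4 was given iv as randomized doses to build dose-response curves. The antagonist was given intravenously.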

Row | Structure (SMILES) | Increase [%]
10 | CCCc1c(OCCCCCCc2nn[nH]n2)ccc(C(C)=O)c1O | 27.1
11 | CCCc1c(OCCCCc2nnn[nH]2)ccc(C(C)=O)c1O [TOMELUKAST] | 2.2
12 | CCCc1c(OCCCCCc2nn[nH]n2)ccc(C(C)=O)c1O | 25.6

Organism: Cavia porcellus
Assay: Percent inhibition LTD4-induced contraction of guinea pig ileum at 1 uM of concentration
Assay type: functional
Summary of the method: (§1)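 Percent reduction of LTD4-induced contraction of isolated ileum from male Hartley guinea pigs (200-400 g). The antagonist was tested at the single concentration stated, and contraction was measured isometrically as grams of force.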

Row | Structure (SMILES) | Inhibition [%]
13 | CCCc1c(OCCCc2nnn[nH]2)ccc(C(C)=O)c1O | 15

Organism: Cavia porcellus
Assay: Percent inhibition LTD4-induced contraction of guinea pig ileum at 30 uM of concentration
Assay type: functional
Summary of the method: as §1

Row | Structure (SMILES) | Inhibition [%]
14 | CCCc1c(OCCC(=O)O)ccc(C(C)=O)c1O | 23
15 | CCCc1c(OCc2nn[nH]n2)ccc(C(C)=O)c1O | 28
16 | CCCc1c(OCC(=O)O)ccc(C(C)=O)c1O | 8
17 | CCCc1c(OCCCC(=O)O)ccc(C(C)=O)c1O | 43

Organism: Cavia porcellus
Assay: Percent inhibition LTD4-induced contraction of guinea pig ileum at 10 uM of concentration
Assay type: functional
Summary of the method: as §1

Row | Structure (SMILES) | Inhibition [%]
18 | CCCc1c(OCCCCCC(=O)O)ccc(O)c1C(C)=O | 0

Organism: Cavia porcellus
Assay: Percent inhibition LTD4-induced contraction of guinea pig ileum at 3 uM of concentration
Assay type: functional
Summary of the method: as §1

Row | Structure (SMILES) | Inhibition [%]
19 | CCCc1c(OCCCCCCCCCCCCc2nn[nH]n2)ccc(C(C)=O)c1O | 47
20 | CCCc1cc(C(C)=O)ccc1OCCCCCC(=O)O | 0
21 | CCCc1c(OCCCCCC(=O)O)ccc(C(=O)OC)c1O | 21
22 | CC(=O)c1ccc(OCCCCCC(=O)O)cc1O | 11
23 | C=CCc1c(OCCCCCC(=O)O)ccc(C(C)=O)c1O | 29
24 | CCCc1c(OCCCCCC#N)ccc(C(C)=O)c1O | 0
25 | CCCc1c(OCCCCCCCCCCC(=O)O)ccc(C(C)=O)c1O | 79

System: cysteinyl leukotriene receptor (Cavia porcellus)
Assay: Inhibition of LTD4-induced contraction of guinea pig ileum.

Row | Structure (SMILES) | pKB
26 | CCCc1c(OCCCCCCCc2nn[nH]n2)ccc(C(C)=O)c1O | 7
27 | CCCc1c(OCCCCCC(=O)O)ccc(C(C)=O)c1O | 6
28 | CCCc1c(OCCCCC(=O)O)ccc(C(C)=O)c1O | 5.8
29 | CCCc1c(OCCCCCCc2nn[nH]n2)ccc(C(C)=O)c1O | 7.1
30 | CCCc1c(OCCCCCc2nn[nH]n2)ccc(C(C)=O)c1O | 6.6
31 | CCCc1c(OCCCCCCCCC(=O)O)ccc(C(C)=O)c1O | 5.8
32 | CCCc1c(OCCCCCCC(=O)O)ccc(C(C)=O)c1O | 5.7
33 | CCCc1c(OCCCCCC(=O)O)ccc(C(=O)CC)c1O | 6.1
